Screens: PubChem BioAssay, several laboratories
Compounds with a hit are over-represented: about 2.9% of the library has one in this group of screens.
MEKK2mut PB1 HTS: MEK5 binding signal on mutant MEKK2 PB1, primary screen, biochemical, multiplex bead flow cytometry, Alexa488-MEK5; Alexa488-MEK5 binding to MEKK2 mutant; percent response, % at 10 µM; 0.35% of 290,000 active; AID 1530, 2009; in the data active = percent response above about 24%, passing the limit was not always enough
UBC13 inh: UBC13 polyubiquitin chain formation inhibitors, primary screen, biochemical, TR-FRET, uHTS; Ubiquitin-conjugating enzyme E2 N (Homo sapiens), P61088; inhibition, % at 20 µM; 0.47% of 330,000 active; AID 485273, 2010; in the data active = inhibition above about 45%, passing the limit was not always enough
MEKK2 WT-MEK5: modulators of MEK5 binding to wildtype MEKK2, primary screen, biochemical, multiplex bead flow cytometry, Alexa488-MEK5; Mitogen-activated protein kinase kinase kinase 2 (Homo sapiens), Q9Y2U5; Alexa488-MEK5 binding to MEKK2 WT; actives lie on both sides; binding response (% of control), % at 10 µM; 1.1% of 290,000 active; AID 1531, 2009; in the data active = binding response below about 67% or above about 130%
Apaf-1 inh: inhibitors of human Apaf-1 apoptosome, primary screen, biochemical, DEVD-Rh110 fluorescence, uHTS | AID 489030, 2010 | 0.71% of 330,000 active | reconstituted apoptosome caspase-3 activity | Apoptotic protease-activating factor 1 (Homo sapiens), O14727 | inhibition, % at 20 µM; active = inhibition of at least 40% at 20 µM;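 note: plate controls were DMSO wells for no effect and DEVD-CHO caspase inhibitor wells for full effect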
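System: Apoptosome proteins | Medium: Hepes pH 7.5 with detergent and BSA | Also added: Cytochrome c trigger plus (Z-DEVD)2-Rh110 caspase-3 substrate | Incubation: 30 min compound preincubation, 50 min activation, room temperature | Detection: Rhodamine 110 fluorescence at Ex 480/Em 540 nm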
MEKK3 PB1 HTS: modulators of MEKK3-MEK5 PB1 binding, primary screen, biochemical, wildtype MEKK3, multiplex bead flow cytometry, Alexa488-MEK5; bead-based flow cytometry, Alexa488-MEK5 binding to MEKK3; actives lie on both sides; 0 = blocked by unlabeled MEK5, 100 = vehicle; binding response (% of control), % at 10 µM; 1.4% of 290,000 active;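 active = binding response more than 3 SD above or below the average of its plate-row segment, actives on both sides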;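 note: Alexa488 bead fluorescence after subtracting the streptavidin-only scavenger bead signal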
Target sequence (Q99759 whole entry, looked up): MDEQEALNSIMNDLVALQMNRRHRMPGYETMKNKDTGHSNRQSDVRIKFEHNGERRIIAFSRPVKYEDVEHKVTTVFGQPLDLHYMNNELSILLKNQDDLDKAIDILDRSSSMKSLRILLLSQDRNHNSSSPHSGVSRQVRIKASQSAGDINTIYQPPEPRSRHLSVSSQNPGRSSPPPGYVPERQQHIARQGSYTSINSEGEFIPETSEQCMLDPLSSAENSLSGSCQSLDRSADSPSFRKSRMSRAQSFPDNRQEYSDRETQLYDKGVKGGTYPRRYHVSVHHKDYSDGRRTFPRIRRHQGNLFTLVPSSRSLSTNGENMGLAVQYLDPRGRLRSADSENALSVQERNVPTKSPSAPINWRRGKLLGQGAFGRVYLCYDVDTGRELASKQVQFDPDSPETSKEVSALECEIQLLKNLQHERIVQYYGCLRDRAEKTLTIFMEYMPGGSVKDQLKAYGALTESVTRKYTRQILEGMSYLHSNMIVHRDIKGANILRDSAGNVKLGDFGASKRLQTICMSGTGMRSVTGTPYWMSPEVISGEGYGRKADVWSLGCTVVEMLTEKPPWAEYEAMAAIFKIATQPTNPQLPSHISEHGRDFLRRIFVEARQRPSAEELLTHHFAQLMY
Apaf-1 inh conf2: Apaf-1 inhibitors, single-dose retest, confirmation, biochemical, fluorescence, DEVD-Rh110, 20 µM; inhibition, % at 20 µM; 25% of 1,800 active; shares compounds with Apaf-1 inh; reconstituted apoptosome, caspase-3 DEVD-Rh110 fluorescence;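 active = mean inhibition of at least 40% at 20 µM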;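 note: plate controls were DMSO wells for no effect and DEVD-CHO caspase inhibitor control wells for full effect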
Rh110 quench: Rh110 fluorescence interference by putative Apaf-1 inhibitors, confirmation, artefact control for Apaf-1 inhibitor project, biochemical, 20 µM; shares compounds with Apaf-1 inh; quenched caspase reaction; activation (fluorescence interference), % at 20 µM; 1,800 tested, under 10 active; AID 504615, 2011;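 active = signal rise of 40% or more at 20 µM, treated as a fluorescence artifact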
Apaf1 inh interf: fluorescence interference of Apaf-1 inhibitor hits, dose response, artefact control for Apaf-1 inhibitor project; shares compounds with Apaf-1 inh; fluorescence interference counterscreen, Apaf-1 assay format; IC50, µM; 460 tested, under 10 active; AID 588538, 2011; call rule not given here
Numbers without * were called inactive; · = no result shown.

SMILES | MEKK2mut PB1 HTS | UBC13 inh | MEKK2 WT-MEK5 | Apaf-1 inh | MEKK3 PB1 HTS | Apaf-1 inh conf2 | Rh110 quench | others
CC(CCN1CCC(n2nccc2NC(=O)c2ccccc2Cl)CC1)c1ccccc1 (centres undefined) | 15.0 | -0.1 | 114.0 | 7.0 | 108.0 | · | ·
COc1ccc(C(=O)c2c(C(F)(F)F)oc3c2C(=O)c2ccccc2C3=O)cc1 | 4.0 | -46.3 | 100.0 | 78.6* | 102.0 | 84.5* | 13.9 | Apaf1 inh interf=>100
CCN1CCN(CCc2nc3cc(NC(=O)COc4ccccc4)ccc3n2C)CC1 | 10.0 | 7.8 | 114.0 | 51.0* | 105.0 | 26.2 | 4.0
CC(=O)N=Cc1c(C)c(C#N)c(=O)n(C)c1O | 9.0 | -12.7 | 105.0 | 43.9* | 104.0 | -1.8 | -0.9
Cc1cc(C)cc(NC(=S)N2CC(C)OC(C)C2)c1 (centres undefined) | -3.0 | -2.7 | 95.0 | 14.5 | 98.0 | · | ·
Cc1ccc(S(=O)(=O)NC(=O)Nc2ccc(N(C)C)cc2)cc1 | 6.0 | -45.3 | 98.0 | 57.0* | 97.0 | 23.3 | 2.1
COc1cc(OC)c(C(=O)Nc2cccc3ccccc23)cc1OC | 1.0 | 1.6 | 103.0 | 12.5 | 107.0 | · | ·
COc1nc(N/N=C/c2ccc(-c3ccccc3[N+](=O)[O-])o2)nc(N2CCOCC2)n1 | -1.0 | -52.6 | 100.0 | 54.4* | 98.0 | 25.8 | 7.3
O=C(COC(=O)c1cc(Cl)ccc1Cl)NCCN1C(=O)CSC1=O | 0.0 | -3.0 | 112.0 | 43.2* | 111.0 | 9.6 | -2.6
CCN1CCN(C2=C(NS(=O)(=O)c3ccc(C)cc3)C(=O)c3ccccc3C2=O)CC1 | 1.0 | -81.9 | 101.0 | 77.4* | 97.0 | 34.9 | 4.3
Oc1ccc(N=Cc2ccc(OCc3ccccc3)cc2)cc1 | -3.0 | -5.2 | 98.0 | 92.7* | 101.0 | 16.7 | -4.1
Cc1noc(C)c1CSCc1ccc(Cl)cc1 | -2.0 | 2.5 | 93.0 | 13.0 | 94.0 | · | ·
Cc1cc(C(=O)N/N=C/c2ccc([N+](=O)[O-])cc2)c2ccccc2n1 | 18.0 | -10.1 | 104.0 | -8.0 | 106.0 | · | ·
COCCn1c(SCC(=O)NC2CC2)nc2ccccc21 | · | -4.4 | · | 6.1 | · | · | ·
COc1cc(CNc2ccc(O)cc2)cc(Br)c1OCc1ccccc1F | 5.0 | 0.0 | 85.0 | 95.7* | 99.0 | 23.3 | 14.1
Fc1ccc(CNC(=S)NCc2ccc(F)cc2)cc1 | 6.0 | 4.0 | 104.0 | -1.3 | 103.0 | · | ·
O=[N+]([O-])c1cc(Cl)ccc1N1CCOCC1 | 0.0 | -2.8 | 105.0 | -2.9 | 105.0 | · | ·
O=C1NCCCc2c1oc1ccc(O)cc21 | -3.0 | -6.0 | 96.0 | 0.5 | 100.0 | · | ·
O=S(=O)(NCC(c1ccccc1)N1CCNCC1)c1ccc(Cl)cc1 (centres undefined) | 3.0 | 23.0 | 108.0 | 42.8* | 100.0 | 13.3 | 12.1
CCS(=O)(=O)N1Cc2ccccc2CC1C(=O)Nc1nnc(SCc2c(Cl)cccc2Cl)s1 (centres undefined) | -1.0 | -11.1 | 93.0 | 25.9 | 97.0 | · | ·
CC(C)OCCCNC1=C(Cl)C(=O)c2ccccc2C1=O | -11.0 | -279.4 | 89.0 | 52.8* | 92.0 | 28.5 | 3.6
CC(C)(C)C(=O)[C@@H]1[C@@H]2C(=O)N(C3CCCCC3)C(=O)[C@@H]2[C@H]2c3ccccc3C=CN12 | · | -16.3 | · | 63.7* | · | 59.9* | 4.1 | Apaf1 inh interf=>100
CCOCCCn1c(=NC(C)=O)c(C#N)cc2c(=O)n3ccccc3nc21 | 2.0 | 7.9 | 103.0 | -3.3 | 109.0 | · | ·
